# From PubChem
# An excerpt weighted towards active compounds, which were near 2.5% of everything screened.
# CTSL1 counter: blocks F. hepatica cathepsin L1 in PFM18AAP counter-screen | 0.49% of 300,000 active | recombinant F. hepatica cathepsin L1, Z-Leu-Arg-MCA fluorescence | inhibition, % at 5.96 µM;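 active = inhibition above the mean of all tested compounds plus 3 SD, set per screening campaign, cut at about 17% in these data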;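 note: 0% = plate median of test compound wells and 100% = 1 µM Z-Phe-Ala-diazomethylketone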
# TDP2 inh: TDP2 (human) inhibition, absorbance primary screen; O95551; recombinant TDP2, T5PNP hydrolysis, p-nitrophenol absorbance 415 nm; inhibition, % at 12.8 µM; 0.34% of 370,000 active; AID 720702;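 active = inhibition above the mean of all tested compounds plus 3 SD, set per campaign, cut at about 25% in these data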;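 note: 0% = DMSO with enzyme and 100% = buffer with substrate but no TDP2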
#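 System – recombinant human TDP2 · Quantity – TDP2 enzyme at 120 nM final · Doses – single concentration, 12.8 µM nominal, with 1% DMSO · Incubation – 2 h at 37 °C · Measured by – epi absorbance of p-nitrophenol freed from T5PNP by hydrolysis · Read-out – % inhibition relative to enzyme-containing and enzyme-free wells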
# PRMT1 inh: blocks human protein arginine methyltransferase 1; AID 652257; recombinant PRMT1, activity-based probe fluorescence polarization; 1.3% of 370,000 active; Q99873; inhibition, % at 2.79 µM;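 active = inhibition above about 21% made by adding two undisclosed values, limit read from the data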
# GSTO1 inh: GSTO1 inhibition, counter-screen for RBBP9 inhibitors | 1.1% of 300,000 active | P78417 | recombinant GSTO1, activity-based probe fluorescence polarization | AID 1974 | inhibition, % at 5.96 µM;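 active = inhibition above the campaign mean inhibition plus 3 SD, cut at about 35% in these data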;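 note: 0% = GSTO1-1 with DMSO and 100% = wells lacking GSTO1-1 enzyme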
# PAD4 inh: PAD4 (human) enzyme inhibition | inhibition, % at 6.36 µM | recombinant PAD4, RCA probe fluorescence polarization | Q9UM07 | AID 485272 | 0.41% of 330,000 active;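 active = percent inhibition above a cutoff equal to the mean of all tested compounds plus 3 SD, cut at about 15% in these data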;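 note: 0% = PAD4 with RCA probe and DMSO and 100% = probe without PAD4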
# Target sequence (Q9UM07 whole entry, looked up): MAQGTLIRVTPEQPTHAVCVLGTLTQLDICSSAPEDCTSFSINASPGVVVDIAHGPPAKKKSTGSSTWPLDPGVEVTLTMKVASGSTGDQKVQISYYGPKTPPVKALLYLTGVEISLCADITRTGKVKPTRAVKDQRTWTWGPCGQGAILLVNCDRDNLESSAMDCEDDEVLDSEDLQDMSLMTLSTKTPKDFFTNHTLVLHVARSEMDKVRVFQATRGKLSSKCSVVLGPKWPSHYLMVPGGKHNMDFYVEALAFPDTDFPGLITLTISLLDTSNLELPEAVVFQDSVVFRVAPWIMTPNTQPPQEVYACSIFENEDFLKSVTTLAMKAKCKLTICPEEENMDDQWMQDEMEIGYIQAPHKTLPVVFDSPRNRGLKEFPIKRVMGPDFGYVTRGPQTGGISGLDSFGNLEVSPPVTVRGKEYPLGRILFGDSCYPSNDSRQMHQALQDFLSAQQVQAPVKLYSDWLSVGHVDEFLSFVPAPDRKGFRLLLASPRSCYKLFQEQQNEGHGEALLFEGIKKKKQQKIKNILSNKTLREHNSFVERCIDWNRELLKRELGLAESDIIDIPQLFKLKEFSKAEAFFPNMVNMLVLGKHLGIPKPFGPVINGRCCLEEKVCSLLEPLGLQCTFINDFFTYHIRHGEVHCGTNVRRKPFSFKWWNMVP
# PRMT1 confirm: PRMT1 (human) inhibition, FP confirmation. shares compounds with PRMT1 inh. 42% of 3,300 active. AID 687036. inhibition, % at 2.79 µM. recombinant His-PRMT1, activity-based probe fluorescence polarization;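 active = mean inhibition across replicates above the hit cutoff derived for the earlier primary screen, cut at about 22% in these data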
# TDP2 inh conf: confirmation of human TDP2 inhibitors | shares compounds with TDP2 inh | recombinant human TDP2, absorbance read-out | inhibition, % at 12.8 µM | 22% of 1,100 active | AID 743263; in the data active = inhibition above about 25%;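 note: 0% = vehicle with enzyme and 100% = no enzyme buffer only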
# Starred values were filed as active, the others as inactive; · = no result shown.
SMILES,CTSL1 counter,TDP2 inh,PRMT1 inh,GSTO1 inh,PAD4 inh,PRMT1 confirm,others
Cc1cc(C)nc(NS(=O)(=O)c2ccc(N=Cc3c(O)n(C)c(=O)n(C)c3=O)cc2)n1,0.7,-0.2,14.5,-14.9,-0.1,·,
C=C1C(=O)O[C@@H]2C[C@@H](C)[C@@H]3C=CC(=O)[C@@]3(C)[C@@H](OC(=O)CC(=O)O[C@H]3[C@@H]4C(=C)C(=O)O[C@@H]4C[C@@H](C)[C@@H]4C=CC(=O)[C@]43C)[C@H]12,-3.4,-7.7,29.0*,-17.1,-11.7,26.4*,
NC(=O)CSP(=O)(c1ccccc1)c1ccccc1,-3.4,9.1,37.7*,7.0,2.3,65.0*,
COP(=S)(OC)SCn1nnc2ccccc2c1=O,·,5.8,89.1*,·,·,74.3*,
CC[C@@H](CO)NC(=O)[C@@H]1C=C2c3cccc4[nH]cc(c34)C[C@H]2N(C)C1,·,9.2,30.0*,·,·,18.9,
CCOC(=O)C1=C(N)OC2=C(C(=O)CCC2)C12C(=O)N(C)c1ccccc12 (centres undefined),-3.7,-22.7,6.5,-1.0,7.1,·,
O=C(O)C1C(C(=O)O)C2(Cl)C(Cl)=C(Cl)C1(Cl)C2(Cl)Cl (centres undefined),·,9.5,5.8,·,3.1,·,
C[C@]12CCC3C(CC[C@H]4C[C@@H](O)CC[C@]34C)C1[C@H]1CN=N[C@H]1[C@@H]2O (some centres undefined),·,-13.8,-4.8,·,-2.4,·,
O=c1c2ccccc2nc(/C=C/c2ccccc2O)n1-c1ccccc1O,-1.4,30.1*,0.7,-23.0,-7.4,·,TDP2 inh conf=3.7
CN(C)c1ccc(CCN2CCOCC2)cc1,-1.5,-1.4,-0.8,3.9,-6.0,·,
COc1ccc(-n2c(SCCN(C)C)nc3ccccc3c2=O)cc1,4.2,-12.5,-0.3,-3.8,0.1,·,
OC(CN1CCCCC1)c1c[nH]c2ccccc12 (centres undefined),3.9,-2.0,1.2,1.3,-2.7,·,
COc1ccc(OC)c(N2Cc3ccccc3C2=N)c1,0.7,-6.7,1.1,8.8,-3.2,·,
COc1ccc2c(c1)NP(=S)(c1ccccc1)N2C (centres undefined),·,1.2,33.0*,·,·,2.1,
N#CC(C#N)=C(C#N)c1ccc(Nc2ccccc2)cc1,1.3,-0.1,1.6,10.8,4.9,·,
COP(=O)(CC(=O)O)c1ccccc1 (centres undefined),1.7,2.5,1.1,6.2,2.7,·,
Cc1ccc(S(=O)(=O)Oc2ccccc2C=C2C(=O)N(C)C(=O)N(C)C2=O)cc1,0.0,-6.0,29.8*,9.8,1.7,-1.3,
O=c1[nH]c(=O)n(C2CCCCC2)c(O)c1C1NCCc2ccccc21 (centres undefined),-4.1,-6.3,28.0*,21.7,-8.2,2.4,
Cc1cc(N2CCCCC2)ccc1C=C1C(=O)N(C)C(=S)N(C)C1=O,5.9,-10.4,28.9*,-10.4,-9.7,22.3*,
CSc1ncc(/C=C2/C(=O)NC(=O)N(C3CCCCC3)C2=O)cn1,0.0,9.6,26.2*,16.4,-3.7,19.5,
CCN(CC)c1ccc(/C=N/c2sc3c(c2C#N)C2CCN3CC2)c(O)c1,3.9,·,·,4.9,-0.6,·,
N#Cc1c(/N=C/c2c(O)n(Cc3ccco3)c(=O)[nH]c2=O)sc2c1CCCC2,3.8,10.7,25.6*,34.7,-1.0,6.5,
O=c1[nH]c(=O)n(Cc2ccco2)c(O)c1/C=N/N1CCCCCC1,2.0,0.1,3.6,-6.8,-5.5,·,
CN1C(=O)C(=Cc2ccc(Sc3ccccc3)o2)C(=O)N(C)C1=S,-0.1,-0.7,36.3*,-43.4,-16.7,75.6*,
CCCC(=O)N1c2ccc(Cl)cc2C(c2ccccc2)=NCC1C(=O)NC(C)(C)C (centres undefined),·,-6.6,-2.6,·,·,·,
SMILES,CTSL1 counter,TDP2 inh,PRMT1 inh,GSTO1 inh,PAD4 inh,PRMT1 confirm,others
O=[N+]([O-])c1ccc(N(CCO)CCO)c2c1no[n+]2[O-],·,8.0,18.8,·,·,·,
C/C(=N\NC(=O)c1ccccc1O)c1c(O)n(Cc2ccccc2)c(=O)[nH]c1=O,-2.7,27.9*,3.1,23.4,-3.0,·,TDP2 inh conf=4.2
CCC(=NCc1cccnc1)c1c(O)n(C2CCCCC2)c(=O)[nH]c1=O,0.4,4.0,-0.8,-3.6,-0.6,·,
Cn1c(O)c(C(=N)COc2cccc(Cl)c2)c(=O)n(C)c1=O,4.2,-2.6,-3.6,3.4,-4.4,·,
O=C1C(Br)C2CCC1C2C(=O)O (centres undefined),·,-4.0,1.4,·,·,·,
CN(C)c1ccc2c(c1)N=C(c1ccco1)OP2(=S)N1CCOCC1 (centres undefined),0.2,1.4,26.2*,15.0,-0.6,49.5*,
C=CCOC(=O)C1C(C(=O)O)C2(Cl)C(Cl)=C(Cl)C1(Cl)C2(Cl)Cl (centres undefined),·,7.4,63.9*,·,·,5.6,
C=CCN=C(SCC(=O)c1ccc(Cl)cc1)c1c(O)n(C)c(=O)n(C)c1=O,6.3,-10.1,29.4*,4.1,1.9,31.3*,
O=C1NC(=O)C(=Cc2ccc3c(c2)OCO3)C(=O)N1,0.9,8.0,24.8*,1.1,-1.8,0.9,
CCC(CO)NC(=O)C1C=C2c3cccc4[nH]cc(c34)CC2N(C)C1 (centres undefined),1.2,10.7,15.0,10.8,-2.8,·,
CCn1cc(CN2CCCC(C(=O)c3sccc3C)C2)cn1 (centres undefined),0.5,0.5,-4.0,-4.2,-3.1,·,
COC(=O)C1=C(c2cccc(OC)c2OC)C[C@@H]2CC[C@H]1N2C(=O)NCC1CC1,-0.2,-5.8,0.1,-5.0,-4.8,·,
O=C1CC(=O)N(Cc2ccccc2)C(=S)N1,-0.1,32.3*,32.4*,9.1,-5.9,4.8,TDP2 inh conf=8.7
COc1ccc(CCNC2CCCCCC2)cc1,1.1,-2.8,5.6,7.5,-1.3,·,
C/C(=N\NC(=O)c1ccncc1)c1c(O)n(Cc2ccccc2)c(=O)[nH]c1=O,1.4,-13.5,-0.5,-4.2,-7.5,·,
C[C@@H]1CN([C@@H](C)CO)C(=O)CCCn2nncc2CO[C@@H]1CN(C)C(=O)Oc1ccccc1,·,8.4,-2.8,·,·,·,
CCN1/C(=C/C=C/C2=[N+](CC)c3ccccc3C2(C)C)C(C)(C)c2ccccc21,·,-0.6,155.5*,·,·,130.6*,
Cc1cc(C=C2C(=O)N(C)C(=O)N(C)C2=O)c(C)n1-c1ccccc1,-6.6,1.2,1.0,-0.5,-4.4,·,
C=CCN1C(=O)/C(=C/c2ccc3c(c2)CCCN3CCC)C(=O)NC1=S,4.2,-0.6,26.0*,7.6,-2.7,8.3,
